# Experimental data as given in paper PMC3131463 (Journal of medicinal chemistry, 2011).
# “And” between values parts separate entries of the source, which are not always exact repeats. Identical values can stand only once.
# What was measured:
# [1] = test system: LPS-induced NO production in RAW 264 macrophage cells; experiment: Suppression of LPS-induced NO production in RAW 264.7 macrophage cells; type: cell-based
# [2] = molecular target: MARK1 (Homo sapiens, UniProt Q9P0L2); experiment: KinaseSeeker kinase profiling, MARK1; type: binding; conditions: read-out: inhibition of MARK1 (most inhibited kinase)
# [3] = test system: AKT1, CAMK1, DDR2, GSK-3α, MAPK1, MET, PAK1, PDGFRB, PIM1, PKC-γ, PLK4, and SRC; experiment: KinaseSeeker kinase profiling, panel of 12 kinases; type: binding; conditions: at respective RAW264.7 IC50 concentrations (1j 28 µM, 1s 16 µM)
# [4] = test system: MDR1-MDCK monolayer; experiment: MDR1-MDCK permeability assay; type: in vitro ADME; conditions: 5 µM, apical to basolateral and basolateral to apical
# [5] = Metabolic stability in human liver S9 fractions; type: in vitro ADME
# How it was run: (§1)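 Test compound (1 µM, <0.25% DMSO) was incubated at 37 °C with pooled liver S9 protein (1 mg/mL) and 1 mM each of NADPH, UDPGA, PAPS and GSH. Cofactors were added to start reactions at 0, 10, 20, 30 and 60 min, with testosterone and 7-hydroxycoumarin (20 µM each) as positive controls. Depletion was followed by LC-MS/MS peak-area ratio to internal standard, without a standard curve. CLint = k/P.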
# [6] = molecular target: T1, CYP1A2 (Homo sapiens, UniProt P05177); experiment: CYP IC50 in human liver microsomes, CYP1A2; type: in vitro ADME
# T1 sequence (P05177 1-516): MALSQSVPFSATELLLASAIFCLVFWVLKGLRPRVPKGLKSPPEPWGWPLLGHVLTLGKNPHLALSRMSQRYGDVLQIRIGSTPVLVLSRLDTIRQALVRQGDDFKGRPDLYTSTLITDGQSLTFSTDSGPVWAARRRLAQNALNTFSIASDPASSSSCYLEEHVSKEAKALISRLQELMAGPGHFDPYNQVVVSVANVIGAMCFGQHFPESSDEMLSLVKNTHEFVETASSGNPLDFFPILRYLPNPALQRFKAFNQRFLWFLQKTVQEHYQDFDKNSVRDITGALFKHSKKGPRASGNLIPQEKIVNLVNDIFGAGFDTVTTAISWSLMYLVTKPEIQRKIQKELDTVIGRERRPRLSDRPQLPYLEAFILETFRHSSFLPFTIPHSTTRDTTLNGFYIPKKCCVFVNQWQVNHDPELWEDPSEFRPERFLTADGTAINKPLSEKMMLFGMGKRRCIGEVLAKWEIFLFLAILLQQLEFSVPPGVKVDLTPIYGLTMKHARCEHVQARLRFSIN
# How it was run: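 Test compound was run at eight concentrations (0–100 µM), with α-naphthoflavone as positive control. Protein was precipitated and acetaminophen formation measured by LC-MS/MS. IC50 came from a sigmoidal nonlinear regression fit.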
# [7] = test system: human whole blood; experiment: Agonism / hemolysis in human whole blood; type: cell-based; conditions: up to 1 mM
# How it was run: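 Human whole blood from healthy consenting donors, anticoagulated with lepirudin (final 50 µg/mL), was added to tubes holding test compound or PBS with Ca2+/Mg2+. It was preincubated 5–10 min at 37 °C, then given E. coli 0111:B4 ultra-pure LPS (100 ng/mL) or endotoxin-free PBS and rotated 2 h at 37 °C. EDTA (final 10 mM) was added, and plasma TNF-α, IL-8 and IL-6 were measured by singleplex Bio-plex.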
# [8] = molecular target: PKC-γ (Homo sapiens, UniProt P05129); experiment: KinaseSeeker kinase profiling, PKC-γ; type: binding; conditions: read-out: inhibition of PKC-γ (most inhibited kinase)
# [9] = Metabolic stability in human liver microsomes; type: in vitro ADME
# How it was run: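 Test compound (1 µM, <0.25% DMSO) was incubated at 37 °C with human liver microsomal protein (0.5 mg/mL). Cofactors were added to start reactions at 0, 10, 20, 30 and 60 min, with a 5 µM testosterone positive control. NADPH addition was confirmed by fluorimetry. Compound-to-internal-standard peak-area ratio was read by LC-MS/MS without a standard curve. CLint = elimination rate constant / protein concentration.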
# [10] = Metabolic stability in rat liver S9 fractions; type: in vitro ADME
# How it was run: as §1
# Chain of MARK1 (Q9P0L2 whole entry, species assumed): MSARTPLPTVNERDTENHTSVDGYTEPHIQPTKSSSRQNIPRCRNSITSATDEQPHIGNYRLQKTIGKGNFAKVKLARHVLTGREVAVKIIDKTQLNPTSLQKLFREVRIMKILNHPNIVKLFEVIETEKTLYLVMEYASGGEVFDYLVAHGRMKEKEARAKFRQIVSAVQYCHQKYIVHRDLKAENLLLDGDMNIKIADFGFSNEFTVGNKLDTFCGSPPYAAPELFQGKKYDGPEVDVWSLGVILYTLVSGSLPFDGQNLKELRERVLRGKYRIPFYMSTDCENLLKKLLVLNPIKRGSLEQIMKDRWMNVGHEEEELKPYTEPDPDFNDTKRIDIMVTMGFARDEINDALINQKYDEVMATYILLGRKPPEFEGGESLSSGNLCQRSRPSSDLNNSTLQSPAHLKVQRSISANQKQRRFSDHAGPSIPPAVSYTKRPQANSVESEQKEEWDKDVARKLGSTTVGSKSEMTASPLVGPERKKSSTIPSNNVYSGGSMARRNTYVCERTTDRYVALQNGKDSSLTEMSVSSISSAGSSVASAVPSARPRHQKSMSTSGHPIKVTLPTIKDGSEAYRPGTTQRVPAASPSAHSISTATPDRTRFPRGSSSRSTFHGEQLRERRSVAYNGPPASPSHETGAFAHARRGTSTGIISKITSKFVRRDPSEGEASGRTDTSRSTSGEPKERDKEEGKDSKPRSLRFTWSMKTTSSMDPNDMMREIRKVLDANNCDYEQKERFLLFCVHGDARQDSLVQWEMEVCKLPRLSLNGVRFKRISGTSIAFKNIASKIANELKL
activity retained by the majority of the kinases [3],maximal inhibition of any kinase of the panel [3] [%],SMILES,suppression of NO signaling (in words) [1],agonistic effects with respect to cytokine release or hemolysis [7],also measured
,,CCOc1ccc(OCC(O)CN(C)Cc2c(C)nn(Cc3ccccc3OC)c2C)cc1 (stereo not drawn) [1g],no detectable NO suppression,,
> 95% and 95%,≤ 27,Cc1nn(Cc2ccccc2Cl)c(C)c1CN(C)CC(O)COc1ccc(Cl)cc1 (stereo not drawn) [1s],,,inhibition at 16 µM [2]: 26.7%
> 95%,≤ 27,"CCOc1ccc(OCC(O)CN(C)Cc2c(C)nn(Cc3ccccc3Cl)c2C)cc1 (stereo not drawn) [1j, 1-(((1-(2-chlorobenzyl)-3,5-dimethyl-1H-pyrazol-4-yl)methyl)(methyl)amino)-3-(4-ethoxyphenoxy)propan-2-ol]",,no agonistic effects,brain-blood barrier permeability classification [4]: high; microsomal CLint at 1 µM [5]: 300 µL/min/mg; IC50 [6]: > 100 µM; inhibition at 28 µM [8]: 22.4%; microsomal CLint [9]: > 700 µL/min/mg; microsomal CLint [10]: > 350 µL/min/mg
,,"Cc1nn(Cc2ccccc2)c(C)c1CN(C)CC(O)COc1ccccc1 (stereo not drawn) [1a, 1-(((1-benzyl-3,5-dimethyl-1H-pyrazol-4-yl)methyl)(methyl)amino)-3-phenoxypropan-2-ol]",ineffective at suppressing NO signaling,no agonistic effects,
